Activity calls are given as the source filed them. The rule behind the calls is not given here.
Assays:
Plasmodium yoelii [1] = assay: Antimalarial activity against Plasmodium yoelii YM infected in BALB/c mouse assessed as time duration for parasite cure at 10 mg/kg, sc administered BID for 4 days starting at 96 hrs post infection, 8 hrs apart by Giemsa-staining based microscopic analysis; format: functional
Procedure, shortened: (§1)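 P. yoelii-infected mice, n=3 per group. Subcutaneous injection twice daily, 8 h apart, for 4 days starting at 96 h post infection. Growth inhibition read from blood smears at 24 h post treatment. Cure time taken as the minimum period to cure all mice in the group. DMSO controls included.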

Plasmodium yoelii [2] = assay: Antimalarial activity against Plasmodium yoelii YM infected in BALB/c mouse assessed as parasite growth inhibition at 90 mg/kg, sc administered BID for 4 days starting at 96 hrs post infection, 8 hrs apart by Giemsa-staining based microscopic analysis; format: functional; conditions: read-out: GI; procedure, shortened: as §1
Plasmodium yoelii [3] = assay: Antimalarial activity against Plasmodium yoelii YM infected in BALB/c mouse assessed as parasite growth inhibition at 5 mg/kg, sc administered QD for 4 days starting at 2 hrs post infection by Giemsa-staining based microscopic analysis; format: functional; conditions: read-out: GI
Procedure, shortened: (§2)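 P. yoelii-infected mice, n=3 per group. Subcutaneous injection once daily for 4 days starting at 2 h post infection. Growth inhibition determined at 24 h post treatment by blood-smear microscopy. Cure time taken as the minimum period to cure all mice in the group.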

Plasmodium yoelii [4] = assay: Antimalarial activity against Plasmodium yoelii YM infected in BALB/c mouse assessed as parasite growth inhibition at 10 mg/kg, sc administered BID for 4 days starting at 96 hrs post infection, 8 hrs apart by Giemsa-staining based microscopic analysis; format: functional; conditions: read-out: GI; procedure, shortened: as §1
Plasmodium yoelii [5] = assay: Antimalarial activity against Plasmodium yoelii YM infected in BALB/c mouse assessed as parasite growth inhibition at 30 mg/kg, sc administered BID for 4 days starting at 96 hrs post infection, 8 hrs apart by Giemsa-staining based microscopic analysis; format: functional; conditions: read-out: GI; procedure, shortened: as §1
Plasmodium yoelii [6] = assay: Antimalarial activity against Plasmodium yoelii YM infected in BALB/c mouse assessed as time duration for parasite cure at 5 mg/kg, sc administered QD for 4 days starting at 2 hrs post infection by Giemsa-staining based microscopic analysis; format: functional; procedure, shortened: as §2
Plasmodium yoelii [7] = assay: Antimalarial activity against Plasmodium yoelii YM infected in BALB/c mouse assessed as mouse survival at 10 mg/kg, sc administered BID for 4 days starting at 96 hrs post infection, 8 hrs apart by Giemsa-staining based microscopic analysis; format: functional
Procedure, shortened: (§3)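 Mice inoculated with 1×106 P. yoelii parasites. Subcutaneous dosing for 4 days starting 96 h post infection, given once daily or twice daily 8 h apart. Parasitemia followed on Giemsa-stained blood smears. Survival recorded at 40 days post infection; groups of n=3. DMSO-only mice served as untreated controls.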

Plasmodium yoelii [8] = assay: Antimalarial activity against Plasmodium yoelii YM infected in BALB/c mouse assessed as time duration for parasite cure at 10 mg/kg, sc administered QD for 4 days starting at 96 hrs post infection by Giemsa-staining based microscopic analysis; format: functional
Procedure, shortened: (§4)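 P. yoelii-infected mice, n=3 per group. Subcutaneous injection once daily for 4 days starting at 96 h post infection. Parasitemia followed on blood-smear microscopy, with inhibition measured at 24 h post treatment. Cure time taken as the minimum period to cure all mice; survival recorded at 40 days. DMSO controls included.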

Plasmodium yoelii [9] = assay: Antimalarial activity against Plasmodium yoelii YM infected in BALB/c mouse assessed as mouse survival at 30 mg/kg, sc administered BID for 4 days starting at 96 hrs post infection, 8 hrs apart by Giemsa-staining based microscopic analysis; format: functional; procedure, shortened: as §3
Plasmodium yoelii [10] = assay: Antimalarial activity against Plasmodium yoelii YM infected in BALB/c mouse assessed as time duration for parasite cure at 30 mg/kg, sc administered BID for 4 days starting at 96 hrs post infection, 8 hrs apart by Giemsa-staining based microscopic analysis; format: functional; procedure, shortened: as §1
Plasmodium yoelii [11] = assay: Antimalarial activity against Plasmodium yoelii YM infected in BALB/c mouse assessed as parasite cure level at 10 to 90 mg/kg, ip administered on days 1 post infection by Giemsa-stained microscopic analysis; format: functional, organism-based
Procedure, shortened: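 Mice (groups of three) inoculated with 1×10^6 P. yoelii parasites. Single intraperitoneal dose of 10, 30 or 90 mg/kg given 24 h after inoculation. DMSO-only untreated group included. Outcome followed by blood-smear microscopy for cure, with survival scored at 40 days post infection.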

Plasmodium yoelii [12] = assay: Antimalarial activity against Plasmodium yoelii YM infected in BALB/c mouse assessed as time duration for parasite cure at 90 mg/kg, sc administered BID for 4 days starting at 96 hrs post infection, 8 hrs apart by Giemsa-staining based microscopic analysis; format: functional; procedure, shortened: as §1
Plasmodium yoelii [13] = assay: Antimalarial activity against Plasmodium yoelii YM infected in BALB/c mouse assessed as parasite growth inhibition at 10 mg/kg, sc administered QD for 4 days starting at 96 hrs post infection by Giemsa-staining based microscopic analysis; format: functional; conditions: read-out: GI; procedure, shortened: as §4
Plasmodium yoelii [14] = assay: Antimalarial activity against Plasmodium yoelii YM infected in BALB/c mouse assessed as mouse survival at 10 mg/kg, sc administered QD for 4 days starting at 96 hrs post infection by Giemsa-staining based microscopic analysis; format: functional; procedure, shortened: as §3
Plasmodium yoelii [15] = assay: Antimalarial activity against Plasmodium yoelii YM infected in BALB/c mouse assessed as mouse survival at 5 mg/kg, sc administered QD for 4 days starting at 2 hrs post infection by Giemsa-staining based microscopic analysis; format: functional
Procedure, shortened: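 Mice inoculated with 1×106 P. yoelii parasites, then dosed subcutaneously once daily for 4 days starting 2 h post infection. Parasitemia followed by microscopy of blood smears. Survival scored at 40 days post infection in groups of n=3 mice. DMSO-only controls.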

Plasmodium yoelii [16] = assay: Antimalarial activity against Plasmodium yoelii YM infected in BALB/c mouse assessed as mouse survival at 90 mg/kg, sc administered BID for 4 days starting at 96 hrs post infection, 8 hrs apart by Giemsa-staining based microscopic analysis; format: functional; procedure, shortened: as §3

CCc1nc(N)nc(N)c1-c1ccc(Cl)cc1 [PYRIMETHAMINE]
Time (Plasmodium yoelii [1]): 4 days | inhibition in vivo at 90 mg/kg (Plasmodium yoelii [2]): 100% | inhibition in vivo at 5 mg/kg (Plasmodium yoelii [3]): 100% | inhibition in vivo at 10 mg/kg (Plasmodium yoelii [4]): 100% | inhibition in vivo at 30 mg/kg (Plasmodium yoelii [5]): 100% | Time (Plasmodium yoelii [6]): 30 days | survival at 10 mg/kg (Plasmodium yoelii [7]): 100% | Time (Plasmodium yoelii [8]): 17 days | survival at 30 mg/kg (Plasmodium yoelii [9]): 100% | Time (Plasmodium yoelii [10]): 4 days | Activity (Plasmodium yoelii [11]): Active | Time (Plasmodium yoelii [12]): 4 days | inhibition in vivo at 10 mg/kg (Plasmodium yoelii [13]): 98.4% | survival at 10 mg/kg (Plasmodium yoelii [14]): 100% | survival at 5 mg/kg (Plasmodium yoelii [15]): 100% | survival at 90 mg/kg (Plasmodium yoelii [16]): 100%

From ChEMBL document CHEMBL4007417, “Target Elucidation by Cocrystal Structures of NADH-Ubiquinone Oxidoreductase of Plasmodium falciparum (PfNDH2) with Small Molecule To Eliminate Drug-Resistant Malaria” (J Med Chem, 2017)
